Compounds with a hit are over-represented: about 4.8% of the library has one in this group of screens.
Jurkat NFkB inh – inhibitors of induced NF-kB luciferase reporter, primary screen, TCR NF-kB activation inhibitor project, cell-based, luminescence, uHTS | Jurkat, PMA/ionomycin-induced NF-kB luciferase reporter | inhibition, % at 4 µM | hit rate 0.53% among 330,000 | AID 435003, 2010; in the data active = inhibition above about 50%
T cruzi repl – inhibitors of intracellular T. cruzi growth, primary screen, luminescence, NIH3T3 host cells. T. cruzi beta-gal in NIH3T3, 90 h. inhibition, % (no concentration beside the values). hit rate 1.4% among 300,000. AID 1885, 2009;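 active = mean inhibition across valid replicates above about 55%, limit read from the data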;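 also: signal also drops with host cell toxicity which is not excluded here; 0% = plate median of DMSO wells and 100% = zero luminescence signal; higher percent means less beta-gal luminescence so fewer parasites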
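System: Mouse NIH/3T3 fibroblasts infected with β-gal-expressing T. cruzi Tulahuen C4 | Quantity: NIH/3T3 cells, 5,000 per well | Reagent: 5000 reporter trypomastigotes per well | Dosing: Compound pinned at 50 nL/well, DMSO | Schedule: 3 h host attachment, then at least 90 h co-culture | Detection: GalScreen luminescence, 60 min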
HSF1 inhib – HSF1 inhibitors in luciferase reporter cells, primary screen, cell-based, NIH3T3, luminescence; NIH3T3-HGL HSE-luciferase, MG132-induced, luminescence 8 h; stronger effect = lower value; activity change, negative = inhibition, % at 7.5 µM (by protocol); hit rate 0.77% among 300,000;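 active = more than half of replicate wells show activity change below -50%, luminescence cut by over half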;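 also: luciferase reports HSF-1 transcriptional activity via heat shock element; 0% = median of DMSO wells and -100% = zero luminescence signal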
697 NFkB inh – inhibitors of PMA/ionomycin-induced NF-kB reporter, 697 cells, primary screen, B-cell NF-kB inhibitor project, cell-based, luminescence, uHTS | 697 B-cell NF-kB luciferase reporter, 16 h | inhibition, % at 4 µM | hit rate 0.33% among 330,000; in the data active = inhibition above about 35%
HSF-1 act – HSF-1 activators, primary screen, NIH3T3-HGL cells, MG132 stress, luminescence, single point; NIH3T3-HGL HSF-1 luciferase reporter, 8 h; 100% = twice DMSO control signal; activation, % at 9 µM; hit rate 1.7% among 300,000;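 active = mean replicate activation of at least 50% with a set share of replicates each reaching 50%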;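 also: 0% = median of the neutral control wells and 100% = twice that signal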
GPR7 antagonist – GPR7 receptor antagonists, primary screen, cell-based, fluorescence, single concentration. inhibition, % at 4.4 µM. Neuropeptides B/W receptor type 1 (Homo sapiens), P48145. hit rate 1.1% among 290,000. GPR7-expressing cells, fluorescence antagonist assay; in the data active = inhibition above about 16%, passing the limit was not always enough;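 also: cells stimulated with the agonist NPW; 0% = agonist with vehicle and 100% = vehicle without agonist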
Target sequence (P48145 whole entry, looked up): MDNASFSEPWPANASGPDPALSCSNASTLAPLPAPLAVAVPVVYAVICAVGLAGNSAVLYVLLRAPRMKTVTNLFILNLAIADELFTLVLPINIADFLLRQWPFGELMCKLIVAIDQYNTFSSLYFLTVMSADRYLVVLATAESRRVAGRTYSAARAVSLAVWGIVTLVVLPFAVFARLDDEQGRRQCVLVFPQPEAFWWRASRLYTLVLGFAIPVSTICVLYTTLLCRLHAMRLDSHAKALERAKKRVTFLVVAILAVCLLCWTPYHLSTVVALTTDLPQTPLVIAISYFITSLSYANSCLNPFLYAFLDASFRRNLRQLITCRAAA
* hit, by the source's call; / = not tested or not shown.

SMILES | Jurkat NFkB inh | T cruzi repl | HSF1 inhib | 697 NFkB inh | HSF-1 act | GPR7 antagonist
COc1ccccc1C1CC(c2ccc(C)cc2)Nc2ncnn21 (stereo not given) | 4.4 | 13.6 | -8.9 | -8.7 | -14.2 | 14.2*
O=C(Oc1cc(=O)oc2c1c(=O)n1c3c(cccc23)CC1)c1ccc(F)cc1 | 18.6 | -11.5 | -67.3* | 8.7 | -75.0 | -14.2
Cc1cc2c(cc1C)NC(CC(=O)NCc1ccccc1)C(=O)N2 (stereo not given) | -31.4 | -6.7 | 38.7 | -32.6 | 75.5* | 7.4
CCOC(=O)C1=NN(C(=O)COc2ccccc2)C(O)(c2ccc(Br)cc2)C1 (stereo not given) | 2.2 | -10.2 | 212.0 | 3.2 | 289.7* | -6.5
CCn1nnnc1NCc1ccc(OCc2c(F)cccc2Cl)c(OC)c1 | -16.6 | 2.6 | 3.3 | -7.5 | 40.7 | 2.0
O=C(/C=C/c1ccccc1)NC(=S)Nc1ccccc1O | -65.6 | -14.8 | 31.6 | -15.5 | 59.5* | -3.7
CC(=O)c1sc(NC(=O)c2ccc(C)c(C)c2)nc1C | -117.8 | 1.4 | 29.4 | -138.0 | 53.1* | -0.4
O=C(NCc1ccccc1C(F)(F)F)C1CC(c2ccc(C(F)(F)F)cc2)=NO1 (stereo not given) | -0.5 | -22.8 | -65.3* | -6.9 | -72.3 | /
COc1ccc(C(=O)Cn2c(C(=O)/C=C/c3ccccc3)nc3ccccc32)cc1 | -1.9 | 0.6 | 224.9 | -0.4 | 340.8* | 6.5
Cc1ccc(C(=O)N2CCCCC2)cc1NC1=C(Cl)C(=O)N(Cc2ccccc2)C1=O | 6.3 | / | / | 7.0 | / | /
CC(C)CC(NC(=O)C1CCC(C)CC1)C(=O)NCc1cccnc1 (stereo not given) | -5.1 | -16.1 | -2.5 | -19.9 | 7.3 | -3.2
Cc1ccccc1OCCN1C(=O)C(=O)c2cccc(C)c21 | 0.9 | 8.9 | -10.2 | -32.5 | -14.0 | 20.7*
CC(=O)c1cccc(NC(=O)/C(=C/c2ccncc2)NC(=O)c2ccccc2)c1 | 5.5 | -7.4 | -0.9 | 17.1 | 1.6 | 3.9
CCN(CC)CCNC(=O)c1ccc(N2CCCCC2)c(NS(=O)(=O)c2ccc(C)cc2)c1 | -12.9 | 13.9 | / | -12.5 | / | 3.6
N=c1c(C(=O)NC2CCCC2)cc2c(=O)n3ccccc3nc2n1CC1CCCO1 (stereo not given) | 11.4 | 6.7 | -3.9 | 9.7 | 8.0 | 7.5
OC(CN1c2ccccc2Sc2ccccc21)Cn1nnc2ccccc21 (stereo not given) | 7.1 | -1.1 | 18.6 | -14.5 | 63.2* | -1.5
COc1ccc(Cl)cc1NC(=O)CN1CCCC1 | 7.5 | 3.4 | -1.9 | 6.5 | -20.7 | -11.8
COc1ccccc1C(=O)NCCCCNC(=O)c1ccccc1OC | 11.0 | 5.9 | -3.9 | 9.1 | -3.5 | /
CC1(C)COC(/C=C/c2ccc([N+](=O)[O-])cc2)=N1 | / | -3.6 | 77.9 | / | 118.1* | 0.0
COc1ccc(-n2nc(C(=O)NCC(=O)N3CCCC(C)C3)c3ccccc3c2=O)cc1Cl (stereo not given) | -2.8 | 14.0 | 5.8 | -16.8 | 14.8 | -9.1
C/C(=N\NC(=O)c1cc(Cl)ccc1O)c1ccc(Br)s1 | -62.3 | -18.3 | -1.1 | -138.4 | 40.7 | -3.2
Cn1cc(-c2nnc(-c3ccccc3)o2)c2ccccc21 | -135.1 | -2.3 | 34.7 | -223.2 | 65.5* | 15.6
c1ccc(NC2=NCCN2CCC2CCCC2)cc1 | 11.1 | -5.7 | -1.8 | 10.0 | -14.3 | 4.7
O=C(NCC1COc2ccccc2O1)c1ccc(Br)s1 (stereo not given) | -10.0 | 10.2 | 17.2 | -17.9 | 40.2 | 9.0
CC1CCN(C(=O)Nc2ccc3nsnc3c2)CC1 | -33.3 | 4.6 | 23.5 | -23.0 | 56.7* | -3.8
SMILES | Jurkat NFkB inh | T cruzi repl | HSF1 inhib | 697 NFkB inh | HSF-1 act | GPR7 antagonist
Cc1ccc2nc(-c3ccccc3)cn2c1 | 46.4 | -16.4 | -11.3 | -7.4 | -13.0 | -7.9
CC(NC(=O)COC(=O)/C=C/c1ccc2c(c1)OCO2)c1ccccc1 (stereo not given) | -14.0 | / | / | 14.1 | / | /
COc1ccc(NC(=O)n2ncc3c(C)cccc32)cc1 | -95.7 | -4.2 | 39.2 | -156.8 | 59.7* | 22.7
CCOC(=O)c1c(C)[nH]c(C)c1S(=O)(=O)NC(CC)CN1CCOCC1 (stereo not given) | 6.6 | -19.4 | -7.0 | 10.7 | 3.9 | -1.1
CCCC(=O)N1CCN(c2ccc(NC(=O)c3ccc([N+](=O)[O-])o3)cc2Cl)CC1 | / | 56.6* | 24.1 | / | 45.9 | 3.6
NC(N)=N/N=C/c1ccc(Br)cc1 | 49.4 | 66.6* | -7.8 | -3.1 | 1.4 | 6.5
Cc1ccc(C2=NN(C(=O)c3cccs3)C(c3ccccc3O)C2)cc1 (stereo not given) | -21.1 | 64.0* | 54.2 | -6.9 | 80.3* | -1.1
O=C(O)CCCCCCCCc1cn(Cc2ccc(C(=O)c3ccccc3)cc2)nn1 | 1.8 | 55.6* | -11.6 | -9.5 | -14.8 | 8.0
Cc1ccc(C)c(-n2c(C)cc(/C=N/NC(=O)c3c(C)nc4cc(C)ccn34)c2C)c1 | 6.8 | 27.4 | -5.1 | 3.9 | 16.4 | -5.1
CCOCCCNC(=O)C1CCCN(S(=O)(=O)c2cccc3nsnc23)C1 (stereo not given) | 4.7 | 2.7 | -4.3 | 1.8 | -18.6 | -15.0
CCOc1ccccc1C=NN=Cc1ccccc1O | / | / | -13.6 | / | -13.6 | /
Cc1cc(C)n(-c2nc3ccccc3s2)n1 | -39.8 | -16.9 | -84.2* | -37.4 | -88.0 | -4.3
COc1ccc(OC)c(C2C(C(=O)Nc3nc4ccccc4s3)=C(C)NC3=C2C(=O)CCC3)c1 (stereo not given) | -24.5 | 32.9 | 38.1 | 18.9 | 74.9* | -4.9
COc1cc(/C=N/NC(=O)c2ccncc2)ccc1OC(=O)c1cccc(F)c1 | -11.7 | -9.4 | -3.3 | -14.3 | -0.4 | -3.0
CCC(C)(C(=O)NC1CCCC1)N(CC1CCCO1)C(=O)c1ccc2c(c1)OCO2 (stereo not given) | -7.6 | 8.6 | -0.2 | 18.2 | -2.7 | 0.2
CCOC(=O)c1c(NC(N)=O)sc(C)c1C | -7.4 | 4.2 | -3.9 | 19.7 | -8.5 | -5.5
COc1cc(C(=O)NCC2(c3ccccc3)CCCC2)cc(OC)c1OC | -1.9 | 20.6 | -0.3 | -24.2 | -1.2 | -16.3
Cc1cc2[nH]c(=O)c(=O)[nH]c2cc1S(=O)(=O)Nc1ccccc1F | -6.7 | -14.5 | 3.0 | 17.1 | -1.6 | -0.7
COc1ccc(C(=O)NNC(=O)C2CCCN(C3CC(=O)N(c4ccccc4)C3=O)C2)cc1 (stereo not given) | 0.8 | -12.6 | 1.4 | 15.5 | -5.8 | -2.3
Cc1c(C(=O)Nc2ccccc2)sc2nc(-c3ccccc3)cn12 | -69.7 | 15.1 | 25.6 | -70.0 | 54.7* | 4.8
COc1ccccc1OCC(O)Cn1c(=N)n(CCN2CCCCC2)c2ccccc21 (stereo not given) | 7.8 | 15.2 | -10.1 | -26.7 | -5.8 | 24.8*

Screens (PubChem BioAssay)
